STEP block = blocks human striatal-enriched tyrosine phosphatase; recombinant STEP, OMFP fluorogenic substrate, fluorescence; inhibition, % at 20 µM; 360,000 compounds, 0.25% hits; AID 588621;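 active = inhibition at 20 µM, scaled per plate between control wells, above about 37%, limit read from the data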
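Assay system: isolated STEP enzyme / Timing: 20 min at room temperature, dark / Doses: 20 µM, 1% DMSO / Technique: fluorescence intensity, excitation 480 nm, emission 540 nm / Reagent: fluorogenic phosphatase substrate OMFP at 25 µM final / Measure: percent inhibition scaled to no-enzyme and uninhibited-enzyme controls, plate-pattern corrected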
LMPTP block = blocks human LMPTP phosphatase; P24666; recombinant LMPTP-A, OMFP fluorogenic substrate, fluorescence intensity; inhibition, % at 20 µM; 360,000 compounds, 0.22% hits; AID 651560;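 active = compounds that cut the enzyme signal by at least half of the control window in the single-dose screen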
Target sequence (P24666 whole entry, looked up): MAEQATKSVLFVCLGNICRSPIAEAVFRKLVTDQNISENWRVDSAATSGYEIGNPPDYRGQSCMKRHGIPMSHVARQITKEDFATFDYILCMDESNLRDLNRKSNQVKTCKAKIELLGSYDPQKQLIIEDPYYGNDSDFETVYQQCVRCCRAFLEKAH
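Assay system: LMPTP-A phosphatase enzyme | Input: 0.625 nM enzyme | Also added: Fluorogenic phosphatase substrate OMFP at 400 µM final | Compound dosing: One test concentration per compound, 20 µM, with 3% DMSO overall | Schedule: 50 min enzyme reaction at room temperature, protected from light | Signal: Fluorescence intensity | Benchmarks: no-enzyme and uninhibited controls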
SUMO1 PPI mod = modulators of human SUMO1-mediated protein-protein interactions; P63165; SUMO1 binding to a labelled peptide, TR-FRET, 1 h; inhibition, % at 20 µM; 360,000 compounds, 0.33% hits; AID 602429; in the data active = inhibition above about 37%
Target sequence (P63165 whole entry, looked up): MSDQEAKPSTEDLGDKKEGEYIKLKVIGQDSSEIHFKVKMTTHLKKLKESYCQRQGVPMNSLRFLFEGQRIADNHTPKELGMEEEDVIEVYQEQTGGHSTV
Scp-1 inhibitor = inhibitors of human Scp-1 phosphatase; Q9GZU7; Recombinant Scp1, phosphopeptide, malachite green phosphate absorbance; inhibition, % at 20 µM; 340,000 compounds, 0.88% hits;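 active = inhibition above about 50% at 20 µM, limit read from the data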
Target sequence (Q9GZU7 76-261 limits assumed): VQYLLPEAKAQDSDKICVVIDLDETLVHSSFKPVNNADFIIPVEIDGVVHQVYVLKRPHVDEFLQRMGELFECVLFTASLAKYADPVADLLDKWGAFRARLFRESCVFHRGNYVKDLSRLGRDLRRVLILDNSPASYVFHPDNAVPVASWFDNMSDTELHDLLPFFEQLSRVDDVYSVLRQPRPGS
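System: truncated SCP-1 phosphatase (76-261aa); medium: Tris acetate buffer pH 5.5 with MgCl2 and Tween-20; incubation: 45 min room-temperature reaction, 5 min colour, 30 min stabiliser; compound: single 20 µM dose, 1% DMSO; reagent: Phosphorylated 17-residue peptide substrate; read-out: % inhibition at 20 µM; technique: colorimetric free-phosphate detection, absorbance 630 nm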
DNMT1 inh = inhibitors of human DNMT1. P26358. DNMT1 molecular beacon, Hinp1I cleavage, fluorescence. inhibition (reported as % activation of signal), % at 10 µM. 360,000 compounds, 0.83% hits. AID 588458; in the data active = inhibition above about 50%
Scp1 confirm = Scp-1 (human) inhibition, single-dose confirmed | shares compounds with Scp-1 inhibitor | recombinant SCP-1 catalytic domain, phosphate release, malachite green absorbance | inhibition, % at 20 µM | 2,500 compounds, 61% hits | AID 540281
MG interference = interferes with malachite green readout, flagging false Scp-1 hits; apparent inhibition (interference), % at 20 µM; shares compounds with Scp-1 inhibitor; Colorimetric interference counterscreen, malachite green absorbance 630 nm; 2,500 tested, under 10 active;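 also: compounds added after enzyme reaction finished so only phosphate colour detection is probed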
Scp-1 Tm shift = validation of human Scp-1 inhibitors by thermal shift binding; shares compounds with Scp-1 inhibitor; Recombinant SCP1, Sypro Orange thermal shift Tm; thermal shift relative to vanadate control, % at 40 µM; 1,500 compounds, 25% hits; AID 540329;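 active = substances whose mean melting-temperature shift, as a percentage of the reference inhibitor's shift, reaches about 5.3%, limit read from the data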
DNMT1 interf DR = counter-screen for DNMT1 inhibitors: spectral interference, dose response; IC50, µM; molecular beacon fluorescence; 200 tested, under 10 active; shares compounds with DNMT1 inh; call rule not given here
DNMT1 confirm = DNMT1 inhibition confirmation, single concentration. DNMT1 molecular beacon HinP1I cleavage, fluorescence. inhibition, % at 10 µM. AID 602385. shares compounds with DNMT1 inh. 2,300 compounds, 8% hits;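 active = average inhibition of at least 30% in the single-concentration confirmation test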
Beacon interf = counter-screen for DNMT1 inhibitors: spectral interference | shares compounds with DNMT1 inh | DNMT1 molecular beacon spectral interference counterscreen, fluorescence 485/520 | activation (fluorescence interference), % at 10 µM | 2,300 compounds, 1% hits;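 active = activation of at least 30% at 10 µM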;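 also: DNMT1 catalytic domain with a HinP1I cleavage step and a FAM/dabcyl DNA beacon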
Each line names hits and unclear results; the compound was inactive in the other large screens (follow-up assays come after a bar, where shown). A selection: hits, their analogues and other compounds. The true share with any hit is near 1.7%.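 The calls were made as follows, unless noted: active = inhibition of at least 30% at 20 µM; inactive = the rest.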

O=C1NC(=S)N(c2ccccc2)C(=O)/C1=C/c1ccco1	SUMO1 PPI mod 54, Scp-1 inhibitor 93, DNMT1 inh 93 | DNMT1 interf DR inactive | DNMT1 confirm 82 | Beacon interf inactive
Cc1cc(/C=C2\C(=O)NC(=O)N(c3ccc(Cl)cc3)C2=O)c(C)n1-c1cccc(C(=O)O)c1	Scp-1 inhibitor 52, DNMT1 inh 74 | Scp1 confirm 51 | MG interference inactive | Scp-1 Tm shift 6.9 | DNMT1 confirm inactive | Beacon interf inactive
COc1ccc(CN2C(=O)NC(=O)/C(=C\c3ccco3)C2=O)cc1	Scp-1 inhibitor 82, DNMT1 inh 86 | Scp1 confirm 58 | MG interference inactive | Scp-1 Tm shift 5.5 | DNMT1 interf DR inactive | DNMT1 confirm inactive | Beacon interf inactive
CC(C)N1C(=O)/C(=C/C=C/c2ccco2)C(=O)N(Cc2ccco2)C1=O	Scp-1 inhibitor 70, DNMT1 inh 109 | DNMT1 interf DR inactive | DNMT1 confirm inactive | Beacon interf inactive
CCN1C(=O)C(=C2C=C(C)N(Cc3ccco3)C(C)=C2)C(=O)N(CC)C1=S	none
Cc1cc(/C=C2\C(=O)NC(=O)N(c3ccc(Br)cc3)C2=O)c(C)n1-c1cc(C(=O)O)cc(C(=O)O)c1	Scp-1 inhibitor 60, DNMT1 inh 83 | Scp1 confirm 42 | MG interference inactive | Scp-1 Tm shift inactive | DNMT1 confirm inactive | Beacon interf inactive
CCCCn1c(N)c(C(=O)OCCOC)c2nc3ccccc3nc21	none
CCN1C(=O)NC(=O)/C(=C/c2cc(C)n(-c3sc(C)c(C)c3C#N)c2C)C1=O	none
O=c1[nH]c(O)c(/C=C2\C=Nc3ccc(OCc4ccccc4)cc32)c(=O)[nH]1	DNMT1 inh 71 | DNMT1 confirm inactive | Beacon interf inactive
O=C1NC(=O)N(c2ccc3c(c2)OCO3)C(=O)/C1=C\c1ccc(-c2ccccc2C(=O)O)o1	Scp-1 inhibitor 56, DNMT1 inh 90 | Scp1 confirm 52 | MG interference inactive | Scp-1 Tm shift inactive | DNMT1 confirm inactive | Beacon interf inactive
CC(C)OCCCNC(=O)c1c(N)n(CC2CCCO2)c2nc3ccccc3nc12 (stereo unspecified)	SUMO1 PPI mod 40, DNMT1 inh 85 | DNMT1 confirm inactive | Beacon interf inactive
CC(C)c1ccc(N2C(=O)NC(=O)/C(=C\C=C\c3ccco3)C2=O)cc1	none (no result: STEP block, LMPTP block, SUMO1 PPI mod, DNMT1 inh)
O=C1NCN(c2ccccc2)C12CCN(C(CCc1ccccc1)c1nnnn1C1CCCCC1)CC2 (stereo unspecified)	none (no result: Scp-1 inhibitor)
Cc1ccc(/C=C2/C(=O)NC(=O)N(CCc3ccc(F)cc3)C2=O)o1	none
CCOC(=O)[C@]12Cc3ccccc3[C@H]1N(CCC(=O)OC)C(=O)c1ccccc12	none (no result: STEP block, Scp-1 inhibitor, DNMT1 inh)
COC(=O)C1=C(c2ccc(OCc3ccccc3)cc2)C[C@@H]2CC[C@H]1N2C	none (no result: Scp-1 inhibitor)
O=C(NCC1=C(c2cccc3ccccc23)C[C@@H]2CC[C@H]1N2Cc1ccco1)c1cccs1	none (no result: Scp-1 inhibitor)
CC(C)C1(C)N=C(c2ncccc2C(=O)O)NC1=O (stereo unspecified)	DNMT1 inh 94 | DNMT1 confirm inactive | Beacon interf inactive
CC(C)(C)n1nnnc1C(c1cccs1)N1CCC2(CC1)C(=O)NCN2c1ccccc1 (stereo unspecified)	none (no result: Scp-1 inhibitor)
c1ccc(CN2COC3CCCCCC32)cc1 (stereo unspecified)	none (no result: Scp-1 inhibitor)
CCCCOCCCn1c(N)c(C(=O)OCCOC)c2nc3ccccc3nc21	SUMO1 PPI mod 40, DNMT1 inh 52 | DNMT1 confirm inactive | Beacon interf inactive
O=c1[nH]c2ccccc2n1C1CCN(Cc2ccc(-c3nc4ccc(F)cc4nc3-c3ccccc3)cc2)CC1	none (no result: STEP block, Scp-1 inhibitor, DNMT1 inh)
CCOC(=O)c1c(-n2c(C)cc(C=C3C(=O)NC(=S)NC3=O)c2C)sc2c1CCCC2	DNMT1 inh 100 | DNMT1 interf DR inactive | DNMT1 confirm inactive | Beacon interf inactive
C[C@H]1CN([C@@H](C)CO)C(=O)CCCn2nncc2CO[C@H]1CN(C)C(=O)Oc1ccc2ccccc2c1	none (no result: Scp-1 inhibitor)
CCCNC(=O)c1c(N)n(CC2CCCO2)c2nc3ccccc3nc12 (stereo unspecified)	SUMO1 PPI mod 44, DNMT1 inh 61 | DNMT1 confirm inactive | Beacon interf inactive
Cc1cc(/C=C2\C(=O)NC(=O)N(c3cccc(F)c3)C2=O)c(C)n1-c1cc(C(=O)O)cc(C(=O)O)c1	DNMT1 inh 75 | DNMT1 confirm inactive | Beacon interf inactive
COc1ccccc1/C=C1\C(=O)NC(=S)N(c2ccccc2)C1=O	none
CCC(c1nnnn1Cc1ccccc1)N1CCC2(CC1)C(=O)NCN2c1ccccc1 (stereo unspecified)	none (no result: Scp-1 inhibitor)
CCN1C(=O)C(=C/C=C/c2ccco2)C(=O)N(CC)C1=S	Scp-1 inhibitor 55, DNMT1 inh 101 | DNMT1 confirm inactive | Beacon interf inactive
O=C1NC(=O)N(Cc2ccccc2)C(=O)/C1=C/C=C/c1ccco1	DNMT1 inh 90 | DNMT1 confirm inactive | Beacon interf inactive
Nc1c(C(=O)OC2CCCCC2)c2nc3ccccc3nc2n1CC1CCCO1 (stereo unspecified)	none
CCOc1cccc(N2C(=O)/C(=C/c3ccco3)C(=O)NC2=S)c1	STEP block 56, SUMO1 PPI mod 56, Scp-1 inhibitor 74, DNMT1 inh 98 | Scp1 confirm 70 | MG interference inactive | Scp-1 Tm shift 6.4 | DNMT1 interf DR inactive | DNMT1 confirm 80 | Beacon interf inactive
Cc1cc(/C=C2/C(=O)NC(=O)N(c3ccc(Br)cc3)C2=O)c(C)n1C	none
COc1cccc(N2C(=O)/C(=C/c3ccc(C)o3)C(=O)NC2=S)c1	DNMT1 inh 62 | DNMT1 confirm inactive | Beacon interf inactive
Cc1ccc(N2C(=O)NC(=O)/C(=C\c3cc(C)n(-c4sc5c(c4C#N)CCCC5)c3C)C2=O)cc1	SUMO1 PPI mod 51, DNMT1 inh 70 | DNMT1 interf DR inactive | DNMT1 confirm inactive | Beacon interf inactive

Assay outcomes from PubChem BioAssay.
